# Measurements collected from several papers.
# Each line is one published result; the experiments were not run side by side.
# Cell line: MCF7
# Read-out: cell growth or viability
SMILES,method,time,IC50 [µM]
CN(Cc1cnc2nc(N)nc(N)c2n1)c1ccc(C(=O)N[C@@H](CCC(=O)O)C(=O)O)cc1,MTT,,19
CCNCCCn1c2c(c3cc(OC)c(OC)cc3c1=O)C(=O)c1cc3c(nc1-2)OCO3,,72 h,0.262
Cc1nc(Nc2ccc3c(c2)/C(=C/c2ccccc2Cl)C(=O)N3)c2ccccc2n1,MTT,,6.45
O=C(C=Cc1ccccc1)Nc1cc(-c2ccnc(N3CCC(O)CC3)c2)ccn1,MTT,72 h,2.51
COc1cc2c3c(n(CCCNC(C)C)c(=O)c2cc1OC)-c1nc2c(cc1C3=O)OCO2,,72 h,0.318
Cc1nc(Nc2ccc3c(c2)/C(=C/c2ccccc2)C(=O)N3Cc2ccccc2)c2ccccc2n1,MTT,,11.6
Cc1ccc(-c2cc(-c3c(Cl)cccc3Cl)c3c(=O)n(C)c(=O)n(C)c3n2)cc1,MTT,48 h,6.41
CC(C)CS(=O)(=O)NCc1cccc(-c2ccc3c(NC(=O)CC4CC4)n[nH]c3c2)c1,ATP luminescence,48 h,42
COc1ccc(-c2cc(-c3c(OC)cccc3OC)c3c(=O)[nH]c(=O)[nH]c3n2)cc1,MTT,48 h,32.3
COc1cc2ncnc(Nc3ccc4c(c3)/C(=C/c3ccccc3)C(=O)N4C)c2cc1OC,MTT,,7.84
Cc1ccc(-c2cc(-c3ccc(Cl)cc3)c3c(=O)n(C)c(=O)n(C)c3n2)cc1,MTT,48 h,7.49
CC1CCC(C(C)C)C(OC(=O)C=Cc2ccc(O)c(O)c2)C1 (centres unmarked),MTT,,28.6
COc1ccc(-c2cc(-c3cccc(Br)c3)c3c(=O)n(C)c(=O)n(C)c3n2)cc1,MTT,48 h,13.5
COc1cc2ncnc(N(C)c3ccc4c(c3)/C(=C/c3ccccc3)C(=O)N4C)c2cc1OC (mixture of isomers),MTT,,9.38
COc1cc2c3c(n(CCCNCCO)c(=O)c2cc1OC)-c1nc2c(cc1C3=O)OCO2,,72 h,0.369
Cc1nc(Nc2ccc3c(c2)/C(=C/c2ccccc2)C(=O)N3C)c2ccccc2n1,MTT,,28.8
COc1ccc(-c2cc(-c3cc(OC)ccc3OC)c3c(=O)n(C)c(=O)n(C)c3n2)cc1,MTT,48 h,19.8
Nc1ccccc1OC(=O)C=Cc1ccc(O)c(O)c1,MTT,,22.3
Cc1ccc(-c2cc(-c3ccc(N(C)C)cc3)c3c(=O)n(C)c(=O)n(C)c3n2)cc1,MTT,48 h,15.8
Cc1nc(Nc2ccc3c(c2)/C(=C/c2ccccc2C)C(=O)N3)c2ccccc2n1,MTT,,> 50
